Reference: ChEMBL document CHEMBL1153373, “Effect of ring size on conformation and biological activity of cyclic cationic antimicrobial peptides” (J Med Chem, 2009)
Values after ≈ are worked out from the molar mass of the structure shown. Square brackets hold non-standard residues; d marks the D form. Peptide text beside a SMILES is read from it.

Experiments:
Type in all cases: functional
Streptococcus pneumoniae = assay: Antimicrobial activity against Streptococcus pneumoniae after 24 hrs by standard microtiter dilution method
Staphylococcus aureus = assay: Antimicrobial activity against Staphylococcus aureus after 24 hrs by standard microtiter dilution method
[1] = tested on: Stenotrophomonas maltophilia; assay: Antimicrobial activity against Stenotrophomonas maltophilia after 24 hrs by standard microtiter dilution method
Escherichia coli = assay: Antimicrobial activity against Escherichia coli after 24 hrs by standard microtiter dilution method
Serratia marcescens = assay: Antimicrobial activity against Serratia marcescens after 24 hrs by standard microtiter dilution method
Corynebacterium jeikeium = assay: Antimicrobial activity against Corynebacterium jeikeium after 24 hrs by standard microtiter dilution method
Streptococcus pyogenes = assay: Antimicrobial activity against Streptococcus pyogenes after 24 hrs by standard microtiter dilution method
Streptococcus mitis = assay: Antimicrobial activity against Streptococcus mitis after 24 hrs by standard microtiter dilution method
Pseudomonas aeruginosa = assay: Antimicrobial activity against Pseudomonas aeruginosa after 24 hrs by standard microtiter dilution method
Enterococcus faecalis = assay: Antimicrobial activity against Enterococcus faecalis after 24 hrs by standard microtiter dilution method
Enterobacter cloacae = assay: Antimicrobial activity against Enterobacter cloacae after 24 hrs by standard microtiter dilution method
[2] = tested on: Staphylococcus epidermidis; assay: Antimicrobial activity against Staphylococcus epidermidis after 24 hrs by standard microtiter dilution method
[3] = tested on: Acinetobacter calcoaceticus; assay: Antimicrobial activity against Acinetobacter calcoaceticus after 24 hrs by standard microtiter dilution method
Candida albicans = assay: Antimicrobial activity against Candida albicans after 24 hrs by standard microtiter dilution method
Outline: (§1)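 Fungal MICs were determined by standard microtitre dilution, taken as the lowest peptide concentration inhibiting growth after 24 h incubation at 37 °C.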

Cryptococcus neoformans = assay: Antimicrobial activity against Cryptococcus neoformans after 24 hrs by standard microtiter dilution method; outline: as §1
Klebsiella pneumoniae = assay: Antimicrobial activity against Klebsiella pneumoniae after 24 hrs by standard microtiter dilution method

Row | SMILES | MIC (Streptococcus pneumoniae) | MIC (Staphylococcus aureus) | MIC [1] | MIC (Escherichia coli) | MIC (Serratia marcescens) | MIC (Corynebacterium jeikeium) | MIC (Streptococcus pyogenes) | MIC (Streptococcus mitis) | MIC (Pseudomonas aeruginosa) | MIC (Enterococcus faecalis) | MIC (Enterobacter cloacae) | MIC [2] | MIC [3] | MIC (Candida albicans) | MIC (Cryptococcus neoformans) | MIC (Klebsiella pneumoniae)
1 | CC(C)C[C@@H]1NC(=O)[C@H](CCCCN)NC(=O)[C@H](C(C)C)NC(=O)[C@@H]2CCCN2C(=O)[C@@H](Cc2ccc(O)cc2)NC(=O)[C@H](CC(C)C)NC(=O)[C@H](CCCCN)NC(=O)[C@H](C(C)C)NC(=O)[C@H](CCCCN)NC(=O)[C@H](CC(C)C)NC(=O)[C@@H]2CCCN2C(=O)[C@@H](Cc2ccc(O)cc2)NC(=O)[C@H](C(C)C)NC1=O | 0.5 µg/mL (≈ 0.324 µM) | 4 µg/mL (≈ 2.59 µM) | 32 µg/mL (≈ 20.8 µM) | 64 µg/mL (≈ 41.5 µM) | 256 µg/mL (≈ 166 µM) | 4 µg/mL (≈ 2.59 µM) | 0.5 µg/mL (≈ 0.324 µM) | 1 µg/mL (≈ 0.649 µM) | 256 µg/mL (≈ 166 µM) | 4 µg/mL (≈ 2.59 µM) | 256 µg/mL (≈ 166 µM) | 4 µg/mL (≈ 2.59 µM) | 4 µg/mL (≈ 2.59 µM) | 32 µg/mL (≈ 20.8 µM) |  | 
2 | CC(C)C[C@@H]1NC(=O)[C@H](CCCCN)NC(=O)[C@H](C(C)C)NC(=O)[C@@H]2CCCN2C(=O)[C@@H](Cc2ccc(O)cc2)NC(=O)[C@H](CC(C)C)NC(=O)[C@H](CCCCN)NC(=O)[C@H](C(C)C)NC(=O)[C@H](CCCCN)NC(=O)[C@H](CC(C)C)NC(=O)[C@H](CCCCN)NC(=O)[C@@H]2CCCN2C(=O)[C@@H](Cc2ccc(O)cc2)NC(=O)[C@H](CCCCN)NC(=O)[C@H](C(C)C)NC(=O)[C@H](CCCCN)NC1=O (cyclo(VKLKVK[dY]PKLKVKL[dY]P)) | 1 µg/mL (≈ 0.519 µM) |  |  | 4 µg/mL (≈ 2.08 µM) |  |  |  |  |  | 4 µg/mL (≈ 2.08 µM) | 64 µg/mL (≈ 33.2 µM) | 2 µg/mL (≈ 1.04 µM) | 2 µg/mL (≈ 1.04 µM) | 64 µg/mL (≈ 33.2 µM) | 64 µg/mL (≈ 33.2 µM) | 
3 | CC(C)C[C@@H]1NC(=O)[C@H](CCCCN)NC(=O)[C@@H]2CCCN2C(=O)[C@@H](Cc2ccc(O)cc2)NC(=O)[C@H](CCCCN)NC(=O)[C@H](C(C)C)NC(=O)[C@H](CC(C)C)NC(=O)[C@H](CCCCN)NC(=O)[C@H](C(C)C)NC(=O)[C@@H]2CCCN2C(=O)[C@@H](Cc2ccc(O)cc2)NC(=O)[C@H](CC(C)C)NC(=O)[C@H](CCCCN)NC(=O)[C@H](C(C)C)NC(=O)[C@H](CCCCN)NC1=O (cyclo(VKLVK[dY]PKLKVKL[dY]P)) |  | 32 µg/mL (≈ 17.8 µM) | 8 µg/mL (≈ 4.45 µM) | 16 µg/mL (≈ 8.9 µM) | 256 µg/mL (≈ 142 µM) | 1 µg/mL (≈ 0.556 µM) |  | 4 µg/mL (≈ 2.22 µM) |  | 4 µg/mL (≈ 2.22 µM) | 256 µg/mL (≈ 142 µM) | 16 µg/mL (≈ 8.9 µM) |  |  |  | 8 µg/mL (≈ 4.45 µM)
4 | CC(C)C[C@@H]1NC(=O)[C@H](CCCCN)NC(=O)[C@H](C(C)C)NC(=O)[C@@H]2CCCN2C(=O)[C@@H](Cc2ccc(O)cc2)NC(=O)[C@H](CC(C)C)NC(=O)[C@H](CCCCN)NC(=O)[C@H](C(C)C)NC(=O)[C@H](CCCCN)NC(=O)[C@H](CC(C)C)NC(=O)[C@H](CCCCN)NC(=O)[C@@H]2CCCN2C(=O)[C@@H](Cc2ccc(O)cc2)NC(=O)[C@H](CCCCN)NC(=O)[C@H](CCCCN)NC1=O (cyclo(VKLKK[dY]PKLKVKL[dY]P)) |  | 64 µg/mL (≈ 35 µM) |  |  | 256 µg/mL (≈ 140 µM) | 8 µg/mL (≈ 4.38 µM) |  | 8 µg/mL (≈ 4.38 µM) |  | 8 µg/mL (≈ 4.38 µM) |  |  | 2 µg/mL (≈ 1.09 µM) | 64 µg/mL (≈ 35 µM) | 64 µg/mL (≈ 35 µM) | 8 µg/mL (≈ 4.38 µM)
5 | CC(C)C[C@@H]1NC(=O)[C@H](CCCCN)NC(=O)[C@H](C(C)C)NC(=O)[C@@H]2CCCN2C(=O)[C@@H](Cc2ccc(O)cc2)NC(=O)[C@H](CC(C)C)NC(=O)[C@H](CCCCN)NC(=O)[C@H](C(C)C)NC(=O)[C@H](CCCCN)NC(=O)[C@H](CC(C)C)NC(=O)[C@H](CCCCN)NC(=O)[C@@H]2CCCN2C(=O)[C@@H](Cc2ccc(O)cc2)NC(=O)[C@H](C(C)C)NC(=O)[C@H](CCCCN)NC1=O (cyclo(VKLKV[dY]PKLKVKL[dY]P)) | 0.5 µg/mL (≈ 0.278 µM) | 2 µg/mL (≈ 1.11 µM) | 4 µg/mL (≈ 2.22 µM) |  |  | 2 µg/mL (≈ 1.11 µM) | 0.5 µg/mL (≈ 0.278 µM) | 0.5 µg/mL (≈ 0.278 µM) |  | 2 µg/mL (≈ 1.11 µM) |  |  | 2 µg/mL (≈ 1.11 µM) |  | 1 µg/mL (≈ 0.556 µM) | 8 µg/mL (≈ 4.45 µM)
6 | CC(C)C[C@@H]1NC(=O)[C@H](CCCCN)NC(=O)[C@H](C(C)C)NC(=O)[C@@H]2CCCN2C(=O)[C@@H](Cc2ccc(O)cc2)NC(=O)[C@H](CC(C)C)NC(=O)[C@H](CCCCN)NC(=O)[C@H](C(C)C)NC(=O)[C@H](CCCCN)NC(=O)[C@@H]2CCCN2C(=O)[C@@H](Cc2ccc(O)cc2)NC1=O | 2 µg/mL (≈ 1.5 µM) | 16 µg/mL (≈ 12 µM) |  | 64 µg/mL (≈ 48.1 µM) | 256 µg/mL (≈ 193 µM) | 2 µg/mL (≈ 1.5 µM) |  |  |  |  | 256 µg/mL (≈ 193 µM) |  | 8 µg/mL (≈ 6.02 µM) |  |  | 32 µg/mL (≈ 24.1 µM)
7 | CC(C)C[C@@H]1NC(=O)[C@H](CCCCN)NC(=O)[C@H](C(C)C)NC(=O)[C@H](CCCCN)NC(=O)[C@@H]2CCCN2C(=O)[C@@H](Cc2ccc(O)cc2)NC(=O)[C@H](CCCCN)NC(=O)[C@H](CCCCN)NC(=O)[C@H](C(C)C)NC(=O)[C@@H]2CCCN2C(=O)[C@@H](Cc2ccc(O)cc2)NC1=O (cyclo(VKK[dY]PKVKL[dY]P)) | 256 µg/mL (≈ 190 µM) | 256 µg/mL (≈ 190 µM) | 256 µg/mL (≈ 190 µM) |  | 256 µg/mL (≈ 190 µM) |  |  | 64 µg/mL (≈ 47.6 µM) | 256 µg/mL (≈ 190 µM) | 256 µg/mL (≈ 190 µM) | 256 µg/mL (≈ 190 µM) | 256 µg/mL (≈ 190 µM) |  | 256 µg/mL (≈ 190 µM) | 128 µg/mL (≈ 95.2 µM) | 256 µg/mL (≈ 190 µM)
8 | CC(C)C[C@@H]1NC(=O)[C@H](CCCCN)NC(=O)[C@H](C(C)C)NC(=O)[C@@H]2CCCN2C(=O)[C@@H](Cc2ccc(O)cc2)NC(=O)[C@H](CC(C)C)NC(=O)[C@H](CCCCN)NC(=O)[C@H](C(C)C)NC(=O)[C@H](CCCCN)NC(=O)[C@@H]2CCCN2C(=O)[C@@H](Cc2ccc(O)cc2)NC(=O)[C@H](CCCCN)NC1=O (cyclo(KLK[dY]PKVKL[dY]PV)) | 16 µg/mL (≈ 11 µM) | 64 µg/mL (≈ 43.9 µM) | 128 µg/mL (≈ 87.8 µM) |  | 256 µg/mL (≈ 176 µM) |  | 2 µg/mL (≈ 1.37 µM) |  |  | 64 µg/mL (≈ 43.9 µM) | 256 µg/mL (≈ 176 µM) | 64 µg/mL (≈ 43.9 µM) | 16 µg/mL (≈ 11 µM) |  | 16 µg/mL (≈ 11 µM) | 64 µg/mL (≈ 43.9 µM)
9 | CC(C)C[C@@H]1NC(=O)[C@H](CCCCN)NC(=O)[C@H](C(C)C)NC(=O)[C@@H]2CCCN2C(=O)[C@@H](Cc2ccc(O)cc2)NC(=O)[C@H](CC(C)C)NC(=O)[C@H](CCCCN)NC(=O)[C@H](C(C)C)NC(=O)[C@@H]2CCCN2C(=O)[C@@H](Cc2ccc(O)cc2)NC(=O)[C@H](CCCCN)NC1=O (cyclo(VKLK[dY]PVKL[dY]P)) | 8 µg/mL (≈ 6.02 µM) | 64 µg/mL (≈ 48.1 µM) | 64 µg/mL (≈ 48.1 µM) | 64 µg/mL (≈ 48.1 µM) |  | 2 µg/mL (≈ 1.5 µM) |  |  | 256 µg/mL (≈ 193 µM) | 32 µg/mL (≈ 24.1 µM) | 256 µg/mL (≈ 193 µM) |  | 8 µg/mL (≈ 6.02 µM) |  | 32 µg/mL (≈ 24.1 µM) | 64 µg/mL (≈ 48.1 µM)
10 | CC(C)C[C@@H]1NC(=O)[C@H](CCCCN)NC(=O)[C@H](C(C)C)NC(=O)[C@@H]2CCCN2C(=O)[C@@H](Cc2ccc(O)cc2)NC(=O)[C@H](CC(C)C)NC(=O)[C@H](CCCCN)NC(=O)[C@H](C(C)C)NC(=O)[C@H](CCCCN)NC(=O)[C@H](CC(C)C)NC(=O)[C@@H]2CCCN2C(=O)[C@@H](Cc2ccc(O)cc2)NC(=O)[C@H](CCCCN)NC1=O (cyclo(VKLK[dY]PLKVKL[dY]P)) |  | 4 µg/mL (≈ 2.55 µM) |  | 16 µg/mL (≈ 10.2 µM) |  | 2 µg/mL (≈ 1.27 µM) |  | 0.5 µg/mL (≈ 0.318 µM) |  | 4 µg/mL (≈ 2.55 µM) |  |  |  |  |  | 8 µg/mL (≈ 5.09 µM)
11 | CC(C)C[C@@H]1NC(=O)[C@H](CCCCN)NC(=O)[C@H](C(C)C)NC(=O)[C@H](CCCCN)NC(=O)[C@H](CC(C)C)NC(=O)[C@@H]2CCCN2C(=O)[C@@H](Cc2ccc(O)cc2)NC(=O)[C@H](C(C)C)NC(=O)[C@H](CCCCN)NC(=O)[C@H](CCCCN)NC(=O)[C@H](C(C)C)NC(=O)[C@@H]2CCCN2C(=O)[C@@H](Cc2ccc(O)cc2)NC1=O (cyclo(KKV[dY]PLKVKL[dY]PV)) | 0.5 µg/mL (≈ 0.321 µM) |  | 16 µg/mL (≈ 10.3 µM) |  |  |  | 0.5 µg/mL (≈ 0.321 µM) |  |  | 8 µg/mL (≈ 5.14 µM) | 128 µg/mL (≈ 82.2 µM) | 2 µg/mL (≈ 1.28 µM) | 2 µg/mL (≈ 1.28 µM) | 16 µg/mL (≈ 10.3 µM) |  | 
